The source made the active and inactive calls. No cut-off for these calls is given here.
Assays:
[1] = target: T1, Peroxisome proliferator-activated receptor alpha (Homo sapiens, UniProt Q07869); assay: Agonist activity at human PPARalpha expressed in MCF7 cells co-transfected CPTI DR1-type RE after 6 hrs by luciferase reporter gene assay; assay type: functional, cell-based
T1 sequence (Q07869 whole entry): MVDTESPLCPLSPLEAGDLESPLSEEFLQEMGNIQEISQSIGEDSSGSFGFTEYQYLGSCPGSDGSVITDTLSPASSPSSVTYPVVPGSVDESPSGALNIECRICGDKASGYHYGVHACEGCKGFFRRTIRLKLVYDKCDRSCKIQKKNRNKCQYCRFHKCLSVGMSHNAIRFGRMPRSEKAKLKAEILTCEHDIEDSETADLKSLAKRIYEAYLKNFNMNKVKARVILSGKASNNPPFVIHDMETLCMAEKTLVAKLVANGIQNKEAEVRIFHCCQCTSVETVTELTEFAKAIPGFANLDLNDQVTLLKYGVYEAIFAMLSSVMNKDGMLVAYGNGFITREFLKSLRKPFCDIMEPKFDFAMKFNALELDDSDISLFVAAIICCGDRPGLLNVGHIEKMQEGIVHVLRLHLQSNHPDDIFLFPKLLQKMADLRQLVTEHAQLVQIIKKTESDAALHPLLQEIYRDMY
Procedure, shortened: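 Luciferase reporter assay in extracts of MCF-7 cells transiently transfected with a human CPTI DR1-type response element reporter (four copies), plus PPARα, RXRα and NCoR vectors. Cells exposed 6 h to compounds at 10 μM, DMSO as solvent control. Basal and ligand-induced activity recorded.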

Cannabinoid receptor 1 = Cannabinoid receptor 1 (Homo sapiens, UniProt P21554); assay: Displacement of [3H]-CP55940 from CB1 receptor after 90 mins by liquid scintillation counting
Chain of Cannabinoid receptor 1 (P21554 whole entry): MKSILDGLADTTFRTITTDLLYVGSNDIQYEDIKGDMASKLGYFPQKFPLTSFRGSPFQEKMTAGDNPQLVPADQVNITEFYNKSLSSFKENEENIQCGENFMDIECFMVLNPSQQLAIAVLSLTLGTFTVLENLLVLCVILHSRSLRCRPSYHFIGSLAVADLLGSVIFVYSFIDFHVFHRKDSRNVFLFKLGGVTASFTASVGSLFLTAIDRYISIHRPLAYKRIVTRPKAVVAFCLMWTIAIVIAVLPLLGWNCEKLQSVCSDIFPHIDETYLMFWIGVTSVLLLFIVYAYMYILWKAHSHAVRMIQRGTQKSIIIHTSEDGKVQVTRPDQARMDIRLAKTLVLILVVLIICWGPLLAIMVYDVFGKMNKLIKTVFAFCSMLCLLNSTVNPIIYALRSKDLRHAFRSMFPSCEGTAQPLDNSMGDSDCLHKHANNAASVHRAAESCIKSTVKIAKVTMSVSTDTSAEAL

[2] = target: Cannabinoid receptor 1 (Mus musculus) (UniProt P47746); assay: Agonist activity at CB1 receptor in ICR mouse vas deferens assessed as inhibition of amplitude of electrically-stimulated muscle contraction at 10^-7 to 1.8 x 10^-5 M relative to control; assay type: functional, tissue-based
Chain of Cannabinoid receptor 1 (Mus musculus) (P47746 whole entry): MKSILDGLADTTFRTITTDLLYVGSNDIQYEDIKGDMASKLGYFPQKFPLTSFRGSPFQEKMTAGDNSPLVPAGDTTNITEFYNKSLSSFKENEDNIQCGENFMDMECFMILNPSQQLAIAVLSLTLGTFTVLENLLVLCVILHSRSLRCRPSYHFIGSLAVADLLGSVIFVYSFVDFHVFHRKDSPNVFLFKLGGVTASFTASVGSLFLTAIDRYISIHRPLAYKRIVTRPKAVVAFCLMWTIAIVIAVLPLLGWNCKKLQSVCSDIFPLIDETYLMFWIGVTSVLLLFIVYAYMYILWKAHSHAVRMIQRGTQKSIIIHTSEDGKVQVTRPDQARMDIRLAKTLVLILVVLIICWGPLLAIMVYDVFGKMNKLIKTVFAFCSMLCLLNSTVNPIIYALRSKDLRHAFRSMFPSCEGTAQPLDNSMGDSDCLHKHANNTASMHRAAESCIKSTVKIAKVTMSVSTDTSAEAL
Procedure, shortened: (§1)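 Mouse vas deferens, electrically stimulated nerve-smooth muscle preparation. Compounds tested at 10^-7 to 1.8 × 10^-5 M for effects on the nonstimulated basal recording and on the amplitude of electrically evoked contractions. Read-out was % inhibition of evoked contraction compared with vehicle.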

[3] = target: Cannabinoid receptor 1 (Mus musculus) (UniProt P47746); assay: Antagonist activity at CB1 receptor in ICR mouse vas deferens assessed as inhibition of ACEA-stimulated electrically-induced muscle contraction at 10^-6 M; assay type: functional, tissue-based
Procedure, shortened: (§2)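 Mouse vas deferens under electrical stimulation. Tissues were preincubated with compound at 10^-6 or 2 × 10^-6 M, then increasing concentrations of the CB1 agonist ACEA were added. Mean ± SEM, n = 6–8.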

[4] = target: Cannabinoid receptor 1 (Mus musculus) (UniProt P47746); assay: Antagonist activity at CB1 receptor in ICR mouse vas deferens assessed as inhibition of ACEA-stimulated electrically-induced muscle contraction at 2 x 10^-6 M; assay type: functional, tissue-based; procedure, shortened: as §2
[5] = target: Cannabinoid receptor 2 (Mus musculus) (UniProt P47936); assay: Antagonist activity at CB2 receptor in ICR mouse vas deferens assessed as inhibition of JWH-015-stimulated electrically-induced muscle contraction; assay type: functional, tissue-based
Chain of Cannabinoid receptor 2 (Mus musculus) (P47936 whole entry): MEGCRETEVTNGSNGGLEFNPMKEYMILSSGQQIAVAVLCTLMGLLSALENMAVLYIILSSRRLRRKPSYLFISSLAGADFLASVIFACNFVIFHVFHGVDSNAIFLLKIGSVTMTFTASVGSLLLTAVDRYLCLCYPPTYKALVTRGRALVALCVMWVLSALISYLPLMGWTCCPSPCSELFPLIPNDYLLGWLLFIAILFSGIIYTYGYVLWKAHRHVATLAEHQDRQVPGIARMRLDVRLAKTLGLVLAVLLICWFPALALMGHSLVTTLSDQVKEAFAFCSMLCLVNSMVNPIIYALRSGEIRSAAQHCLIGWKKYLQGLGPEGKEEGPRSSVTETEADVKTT

[6] = target: Cannabinoid receptor 1 (Mus musculus) (UniProt P47746); assay: Agonist activity at CB1 receptor in ICR mouse vas deferens assessed as effect on amplitude of nonstimulated muscle contraction at 10^-7 to 1.8 x 10^-5 M relative to control; assay type: functional, tissue-based; procedure, shortened: as §1
Rattus norvegicus = assay: Inhibition of food intake in Wistar rat at 0.03 to 3 mg/kg, ip after 30 to 240 mins; assay type: functional, organism-based
[7] = target: Cannabinoid receptor 2 (Homo sapiens) (UniProt P34972); assay: Displacement of [3H]-CP55940 from CB2 receptor after 90 mins by liquid scintillation counting
Chain of Cannabinoid receptor 2 (Homo sapiens) (P34972 whole entry): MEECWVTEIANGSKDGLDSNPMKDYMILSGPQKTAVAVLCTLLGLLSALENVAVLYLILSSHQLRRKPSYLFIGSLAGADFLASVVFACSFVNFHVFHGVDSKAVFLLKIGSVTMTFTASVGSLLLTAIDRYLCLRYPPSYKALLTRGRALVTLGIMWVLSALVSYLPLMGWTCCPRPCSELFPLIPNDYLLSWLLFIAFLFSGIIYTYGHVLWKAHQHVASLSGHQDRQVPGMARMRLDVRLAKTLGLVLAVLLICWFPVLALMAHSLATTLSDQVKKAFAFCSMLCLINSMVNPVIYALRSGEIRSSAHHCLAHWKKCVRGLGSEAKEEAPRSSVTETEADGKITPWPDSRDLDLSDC

[8] = target: T1, Peroxisome proliferator-activated receptor alpha; assay: Agonist activity at human PPARalpha expressed in MCF7 cells co-transfected CPTI DR1-type RE after 16 hrs by luciferase reporter gene assay; assay type: functional, cell-based
Procedure, shortened: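 Luciferase reporter assay in extracts of MCF-7 cells transiently transfected with a reporter carrying four copies of the human CPTI DR1-type response element, plus PPARα, RXRα and NCoR expression vectors. Cells treated 16 h with compounds at 10 μM, DMSO as solvent control. Mean of at least three experiments with SD; two-tailed paired Student's t-test against solvent.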

Cc1c(C(=O)Nc2ccc(O)cc2)nn(-c2ccc(Cl)cc2Cl)c1-c1ccc(Cl)cc1
EC50 [1]: 971 nM
Ki (Cannabinoid receptor 1): 4.6 nM
inhibition [2]: < 10%
Activity [3]: Active
Activity [4]: Active
Activity [5]: Active
Activity [6]: inactive
inhibition (Rattus norvegicus): inactive

CCOC(=O)C(C)(C)Oc1ccc(NC(=O)c2nn(-c3ccc(Cl)cc3Cl)c(-c3ccc(Cl)cc3)c2C)cc1
EC50 [1]: 1480 nM
Ki (Cannabinoid receptor 1): 109 nM
Activity [7]: inactive

Cc1c(C(=O)Nc2cccc(O)c2)nn(-c2ccc(Cl)cc2Cl)c1-c1ccc(Cl)cc1
EC50 [8]: 989 nM
EC50 [1]: 887 nM
Ki (Cannabinoid receptor 1): 52 nM

Cc1c(C(=O)NN2CCCCC2)nn(-c2ccc(Cl)cc2Cl)c1-c1ccc(I)cc1
inhibition [3]: Active

CCCCCCCC/C=C\CCCCCCCC(=O)NCCO [OLEOYLETHANOLAMIDE]
EC50 [8]: 152 nM
EC50 [1]: 185 nM

CCOC(=O)C(C)(C)Oc1cccc(NC(=O)c2nn(-c3ccc(Cl)cc3Cl)c(-c3ccc(Cl)cc3)c2C)c1
EC50 [8]: 743 nM
EC50 [1]: 856 nM
Ki (Cannabinoid receptor 1): 65 nM
inhibition [2]: < 10%
Activity [3]: Active
Activity [4]: Active
Activity [5]: inactive
Activity [6]: inactive
inhibition (Rattus norvegicus): inactive

Reference: ChEMBL document CHEMBL2021878, “Discovery of Potent Dual PPARα Agonists/CB1 Ligands” (ACS Med Chem Lett, 2011)
